Measured values: ChEMBL document CHEMBL1147862, “Studies on synthesis and pharmacological activities of 3,6-disubstituted-1,2,4-triazolo[3,4-b]-1,3,4-thiadiazoles and their dihydro analogues” (2007)

Legend:
Assay type in all cases: functional
Rattus norvegicus [1] = assay: Antiinflammatory activity in Wistar Albino rat assessed as inhibition of carrageenan-induced paw oedema at 20 mg/kg after 3 hrs relative to control
Method in brief: (§1)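 Wistar albino rats, 150–200 g, six per group, dosed orally with a 20 mg/kg suspension; control gets 0.1 ml 1% gum acacia. After 30 min, 0.1 ml 1% carrageenan in saline is injected subplantar into the right hind paw. Paw volume is read by plethysmograph at 0–4 h. Inhibition = 100(1 − Vtest/Vcontrol) on mean volume increase.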

Escherichia coli [2] = assay: Antibacterial activity against Escherichia coli at 30 ug/ml by agar plate diffusion technique; conditions: read-out: IZ
Bacillus subtilis [3] = assay: Antibacterial activity against Bacillus subtilis at 20 ug/ml by agar plate diffusion technique; conditions: read-out: IZ
Mus musculus [4] = assay: Analgesic activity in Swiss mouse assessed as increase in reaction time at 20 mg/kg, po after 90 mins by Eddy's hot plate technique
Method in brief: (§2)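 Swiss mice of either sex, 25–35 g, placed one at a time on a hot plate held at 55 °C. End point is paw licking or jumping, whichever comes first, with a 15 s cut-off to avoid paw injury. Reaction time is recorded and reported as percent increase in reaction time.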

Staphylococcus aureus [5] = assay: Antibacterial activity against Staphylococcus aureus at 30 ug/ml by agar plate diffusion technique; conditions: read-out: IZ
Pseudomonas aeruginosa [6] = assay: Antibacterial activity against Pseudomonas aeruginosa at 10 ug/ml by agar plate diffusion technique; conditions: read-out: IZ
Candida albicans [7] = assay: Antifungal activity against Candida albicans at 30 ug/ml by paper disc method; conditions: read-out: IZ
Candida albicans [8] = assay: Antifungal activity against Candida albicans at 10 ug/ml by paper disc method; conditions: read-out: IZ
Mus musculus [9] = assay: Analgesic activity in Swiss mouse assessed as increase in reaction time at 20 mg/kg, po after 60 mins by Eddy's hot plate technique; method in brief: as §2
Aspergillus niger [10] = assay: Antifungal activity against Aspergillus niger at 30 ug/ml by paper disc method; conditions: read-out: IZ
Rattus norvegicus [11] = assay: Antiinflammatory activity in Wistar Albino rat assessed as inhibition of carrageenan-induced paw oedema at 20 mg/kg after 2 hrs relative to control; method in brief: as §1
Rattus norvegicus [12] = assay: Antiinflammatory activity in Wistar Albino rat assessed as inhibition of carrageenan-induced paw oedema at 20 mg/kg after 4 hrs relative to control; method in brief: as §1
Bacillus subtilis [13] = assay: Antibacterial activity against Bacillus subtilis at 30 ug/ml by agar plate diffusion technique; conditions: read-out: IZ
Escherichia coli [14] = assay: Antibacterial activity against Escherichia coli at 10 ug/ml by agar plate diffusion technique; conditions: read-out: IZ
Pseudomonas aeruginosa [15] = assay: Antibacterial activity against Pseudomonas aeruginosa at 20 ug/ml by agar plate diffusion technique; conditions: read-out: IZ
Pseudomonas aeruginosa [16] = assay: Antibacterial activity against Pseudomonas aeruginosa at 30 ug/ml by agar plate diffusion technique; conditions: read-out: IZ
Aspergillus niger [17] = assay: Antifungal activity against Aspergillus niger at 20 ug/ml by paper disc method; conditions: read-out: IZ
Aspergillus niger [18] = assay: Antifungal activity against Aspergillus niger at 10 ug/ml by paper disc method; conditions: read-out: IZ
Rattus norvegicus [19] = assay: Antiinflammatory activity in Wistar Albino rat assessed as inhibition of carrageenan-induced paw oedema at 20 mg/kg after 1 hr relative to control; method in brief: as §1
Escherichia coli [20] = assay: Antibacterial activity against Escherichia coli at 20 ug/ml by agar plate diffusion technique; conditions: read-out: IZ
Staphylococcus aureus [21] = assay: Antibacterial activity against Staphylococcus aureus at 20 ug/ml by agar plate diffusion technique; conditions: read-out: IZ
Staphylococcus aureus [22] = assay: Antibacterial activity against Staphylococcus aureus at 10 ug/ml by agar plate diffusion technique; conditions: read-out: IZ
Bacillus subtilis [23] = assay: Antibacterial activity against Bacillus subtilis at 10 ug/ml by agar plate diffusion technique; conditions: read-out: IZ
Mus musculus [24] = assay: Analgesic activity in Swiss mouse assessed as increase in reaction time at 20 mg/kg, po after 30 mins by Eddy's hot plate technique; method in brief: as §2
Candida albicans [25] = assay: Antifungal activity against Candida albicans at 20 ug/ml by paper disc method; conditions: read-out: IZ

| Compound | inhibition in vivo at 20 mg/kg (Rattus norvegicus [1]) | zone of inhibition at 30 µg/mL (Escherichia coli [2]) | zone of inhibition at 20 µg/mL (Bacillus subtilis [3]) | Activity (Mus musculus [4]) | zone of inhibition at 30 µg/mL (Staphylococcus aureus [5]) | zone of inhibition at 10 µg/mL (Pseudomonas aeruginosa [6]) | zone of inhibition at 30 µg/mL (Candida albicans [7]) | zone of inhibition at 10 µg/mL (Candida albicans [8]) | Activity (Mus musculus [9]) | zone of inhibition at 30 µg/mL (Aspergillus niger [10]) | inhibition in vivo at 20 mg/kg (Rattus norvegicus [11]) | inhibition in vivo at 20 mg/kg (Rattus norvegicus [12]) | zone of inhibition at 30 µg/mL (Bacillus subtilis [13]) | zone of inhibition at 10 µg/mL (Escherichia coli [14]) | zone of inhibition at 20 µg/mL (Pseudomonas aeruginosa [15]) | zone of inhibition at 30 µg/mL (Pseudomonas aeruginosa [16]) | zone of inhibition at 20 µg/mL (Aspergillus niger [17]) | zone of inhibition at 10 µg/mL (Aspergillus niger [18]) | inhibition in vivo at 20 mg/kg (Rattus norvegicus [19]) | zone of inhibition at 20 µg/mL (Escherichia coli [20]) | also measured |
| --- | --- | --- | --- | --- | --- | --- | --- | --- | --- | --- | --- | --- | --- | --- | --- | --- | --- | --- | --- | --- | --- |
| Cc1occc1-c1nnc2n1NC(c1ccc[nH]1)S2 (stereo not given) | 20.3% | 15.7 mm | 10.7 mm | 23% | 12.3 mm | 6.67 mm | 14.8 mm | 5.24 mm | 17.45% | 13.2 mm | 18.2% | 22.7% | 16.3 mm | 5.11 mm | 12.3 mm | 14.7 mm | 9.42 mm | 5.1 mm | 13.7% | 8.42 mm | zone of inhibition at 20 µg/mL (Staphylococcus aureus [21]): 8.12 mm; zone of inhibition at 10 µg/mL (Staphylococcus aureus [22]): 4.6 mm; zone of inhibition at 10 µg/mL (Bacillus subtilis [23]): 5.33 mm; Activity (Mus musculus [24]): 7.14%; zone of inhibition at 20 µg/mL (Candida albicans [25]): 9.16 mm |
| COc1ccc(Cl)c(-c2nnc3sc(-c4ccnc(F)c4)nn23)c1 | 25.9% | 19.7 mm | 14.1 mm | 20.34% | 19.2 mm | 8.68 mm | 21.7 mm | 7.68 mm | 11.35% | 20.5 mm | 24.6% | 28.1% | 19.2 mm | 8.1 mm | 14.9 mm | 19.5 mm | 12.6 mm | 6.68 mm | 18.5% | 14.7 mm | zone of inhibition at 20 µg/mL (Staphylococcus aureus [21]): 14.1 mm; zone of inhibition at 10 µg/mL (Staphylococcus aureus [22]): 7.29 mm; zone of inhibition at 10 µg/mL (Bacillus subtilis [23]): 7.78 mm; Activity (Mus musculus [24]): 4.12%; zone of inhibition at 20 µg/mL (Candida albicans [25]): 14.5 mm |
| COc1ccc2[nH]cc(Cc3nn4c(-c5ccoc5C)nnc4s3)c2c1 | 26.1% | 14.2 mm | 9.61 mm | 31.86% | 13.3 mm | 5.36 mm | 13.5 mm | 5.62 mm | 24.76% | 13.1 mm | 20.1% | 30.8% | 14.2 mm | 5.16 mm | 9.62 mm | 14.5 mm | 9.8 mm | 5.06 mm | 16% | 9.35 mm | zone of inhibition at 20 µg/mL (Staphylococcus aureus [21]): 9.1 mm; zone of inhibition at 10 µg/mL (Staphylococcus aureus [22]): 4.85 mm; zone of inhibition at 10 µg/mL (Bacillus subtilis [23]): 5.82 mm; Activity (Mus musculus [24]): 13.84%; zone of inhibition at 20 µg/mL (Candida albicans [25]): 10.8 mm |
| COc1ccc(Cc2nnc3n2NC(c2ccc[nH]2)S3)cc1OC (stereo not given) | 17.7% | 14.2 mm | 8.32 mm | 21.06% | 10.6 mm | 7.33 mm | 13.1 mm | 4.7 mm | 12.65% | 12.2 mm | 15.9% | 21.5% | 12 mm | 4.48 mm | 11.7 mm | 13.3 mm | 9.12 mm | 4.68 mm | 13.2% | 7.18 mm | zone of inhibition at 20 µg/mL (Staphylococcus aureus [21]): 7.64 mm; zone of inhibition at 10 µg/mL (Staphylococcus aureus [22]): 4.02 mm; zone of inhibition at 10 µg/mL (Bacillus subtilis [23]): 4.32 mm; Activity (Mus musculus [24]): 7.6%; zone of inhibition at 20 µg/mL (Candida albicans [25]): 8.12 mm |
| COc1ccc(Cl)c(-c2nnc3n2NC(c2ccco2)S3)c1 (stereo not given) | 23.1% | 14.4 mm | 7.68 mm | 23.89% | 14.1 mm | 4.82 mm | 14.8 mm | 5.19 mm | 12.55% | 13.1 mm | 18.7% | 25.6% | 13.6 mm | 4.12 mm | 8.95 mm | 14.2 mm | 7.13 mm | 5.16 mm | 13.9% | 7.39 mm | zone of inhibition at 20 µg/mL (Staphylococcus aureus [21]): 8.61 mm; zone of inhibition at 10 µg/mL (Staphylococcus aureus [22]): 4.82 mm; zone of inhibition at 10 µg/mL (Bacillus subtilis [23]): 4.39 mm; Activity (Mus musculus [24]): 6.24%; zone of inhibition at 20 µg/mL (Candida albicans [25]): 10.3 mm |
| COc1ccc(Cc2nnc3n2NC(c2ccco2)S3)cc1OC (stereo not given) | 21.1% | 14.2 mm | 6.65 mm | 25.11% | 11.8 mm | 3.73 mm | 14.7 mm | 5.48 mm | 17.26% | 12.3 mm | 17.5% | 24.6% | 12.2 mm | 4.29 mm | 7.11 mm | 12.7 mm | 6.96 mm | 4.8 mm | 12% | 7.49 mm | zone of inhibition at 20 µg/mL (Staphylococcus aureus [21]): 7.31 mm; zone of inhibition at 10 µg/mL (Staphylococcus aureus [22]): 3.7 mm; zone of inhibition at 10 µg/mL (Bacillus subtilis [23]): 3.8 mm; Activity (Mus musculus [24]): 5.36%; zone of inhibition at 20 µg/mL (Candida albicans [25]): 10.4 mm |
| COc1ccc(Cl)c(-c2nnc3n2NC(c2ccc([N+](=O)[O-])o2)S3)c1 (stereo not given) | 21.7% | 15.1 mm | 8.71 mm | 23.45% | 14.2 mm | 4.88 mm | 15.2 mm | 5.58 mm | 14.1% | 14.5 mm | 18.5% | 24.2% | 13.6 mm | 5.21 mm | 7.36 mm | 13.2 mm | 9.72 mm | 5.32 mm | 15.6% | 10.1 mm | zone of inhibition at 20 µg/mL (Staphylococcus aureus [21]): 8.82 mm; zone of inhibition at 10 µg/mL (Staphylococcus aureus [22]): 5.2 mm; zone of inhibition at 10 µg/mL (Bacillus subtilis [23]): 5.12 mm; Activity (Mus musculus [24]): 5.71%; zone of inhibition at 20 µg/mL (Candida albicans [25]): 11.3 mm |
